Calls of active or inactive are those of the source. No cut-off for these calls is given here.
T1: Aurora kinase A (Homo sapiens) (UniProt O14965)
T1 sequence (whole entry): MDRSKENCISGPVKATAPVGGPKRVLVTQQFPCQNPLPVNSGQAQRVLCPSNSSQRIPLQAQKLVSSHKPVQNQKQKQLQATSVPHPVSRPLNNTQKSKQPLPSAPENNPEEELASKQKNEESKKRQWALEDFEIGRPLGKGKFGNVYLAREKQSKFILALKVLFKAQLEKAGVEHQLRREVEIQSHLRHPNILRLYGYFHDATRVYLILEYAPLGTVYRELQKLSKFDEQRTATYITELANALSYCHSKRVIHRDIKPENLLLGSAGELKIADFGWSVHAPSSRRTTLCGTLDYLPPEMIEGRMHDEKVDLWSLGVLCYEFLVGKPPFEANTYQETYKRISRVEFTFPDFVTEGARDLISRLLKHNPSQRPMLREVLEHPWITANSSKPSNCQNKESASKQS

B1: Aurora kinase A (Homo sapiens), O14965 (protein)
chain: MDRSKENCISGPVKATAPVGGPKRVLVTQQFPCQNPLPVNSGQAQRVLCPSNSSQRIPLQAQKLVSSHKPVQNQKQKQLQATSVPHPVSRPLNNTQKSKQPLPSAPENNPEEELASKQKNEESKKRQWALEDFEIGRPLGKGKFGNVYLAREKQSKFILALKVLFKAQLEKAGVEHQLRREVEIQSHLRHPNILRLYGYFHDATRVYLILEYAPLGTVYRELQKLSKFDEQRTATYITELANALSYCHSKRVIHRDIKPENLLLGSAGELKIADFGWSVHAPSSRRTTLCGTLDYLPPEMIEGRMHDEKVDLWSLGVLCYEFLVGKPPFEANTYQETYKRISRVEFTFPDFVTEGARDLISRLLKHNPSQRPMLREVLEHPWITANSSKPSNCQNKESASKQS

Assays:
[1] = target: T1, Aurora kinase A (Homo sapiens); assay: Binding affinity to human AURA expressed in baculovirus in presence of anacardic acid
Outline: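 Baculovirus-expressed, C-terminally His6-tagged AURA purified on Ni-NTA. Intrinsic fluorescence quenching was read at 301 nm (excitation 280 nm), with inner-filter correction. Ka came from double-reciprocal FR and the Chipman method.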

[2] = target: T1, Aurora kinase A (Homo sapiens); assay: Binding affinity to human AURA expressed in baculovirus
Outline: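 Baculovirus-expressed, C-terminally His6-tagged AURA purified on Ni-NTA. Excitation was at 280 nm and quenching of intrinsic fluorescence was read at 301 nm, with inner-filter correction. FR came from a double-reciprocal plot, and Ka was calculated by the Chipman method.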

[3] = target: T1, Aurora kinase A (Homo sapiens); assay: Binding affinity to human AURA expressed in baculovirus in presence of ATP
[4] = target: T1, Aurora kinase A (Homo sapiens); assay: Activation of human AURA mediated histone H3 phosphorylation by phosphoimager analyzer
Outline: (§1)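 Compound (5–50 µM, in DMSO) preincubated 5 min at 30 °C, then [γ-32P]ATP added for 10 min. 25% TCA precipitation, 15% SDS-PAGE, autoradiography; phosphoimager quantitation of relative intensity versus DMSO control.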

[5] = target: T1, Aurora kinase A (Homo sapiens); assay: Activation of human AURA activity expressed in baculovirus cells by time course assay
[6] = target: T1, Aurora kinase A (Homo sapiens); assay: Activation of human AURA assessed as histone H3 phosphorylation; outline: as §1
[7] = target: Aurora kinase B (Homo sapiens) (UniProt Q96GD4); assay: Activation of human AURB mediated histone H3 phosphorylation by phosphoimager analyzer; outline: as §1
Chain of Aurora kinase B (Homo sapiens) (Q96GD4 whole entry): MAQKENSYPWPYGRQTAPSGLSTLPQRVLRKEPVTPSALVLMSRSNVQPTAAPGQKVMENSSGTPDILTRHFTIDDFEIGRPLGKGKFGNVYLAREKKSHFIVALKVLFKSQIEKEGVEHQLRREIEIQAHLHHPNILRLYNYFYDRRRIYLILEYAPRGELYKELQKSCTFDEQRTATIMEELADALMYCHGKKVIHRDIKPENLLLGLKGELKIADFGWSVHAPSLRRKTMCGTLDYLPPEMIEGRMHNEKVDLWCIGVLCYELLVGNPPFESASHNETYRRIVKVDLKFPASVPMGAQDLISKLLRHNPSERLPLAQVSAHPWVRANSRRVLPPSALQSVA

[8] = target: T1, Aurora kinase A (Homo sapiens); assay: Activation of human AURA autophosphorylation activity
Outline: (§2)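 Autophosphorylation read from the same gels: 1.5 µg histone H3 with AURA (40 ng) or AURB (120 ng) and [γ-32P]ATP, with or without compound at 25 and 50 µM in DMSO. Reactions precipitated with 25% TCA, resolved on 15% SDS-PAGE, then autoradiographed.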

[9] = target: Aurora kinase B (Homo sapiens) (UniProt Q96GD4); assay: Activation of human AURB autophosphorylation activity; outline: as §2
[10] = substrate: C=CC/C=C\C/C=C\CCCCCCCc1cccc(O)c1C(=O)O; assay: Ratio of Kcat for human AURA to Km for human AURA
Outline: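 AURA kinase assay with H3 substrate, with increasing [γ-32P]ATP (2.5–15 µM) in the presence of DMSO or 50 µM compound; 5 min 30 °C preincubation, 10 min reaction, TCA precipitation, PAGE and phosphoimager quantitation. Km, Vmax and kcat fitted from activity against ATP concentration.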

[11] = substrate: C=CC/C=C\C/C=C\CCCCCCCc1cccc(O)c1C(=O)O; assay: Activity of human AURA expressed in baculovirus at 50 uM by phosphorimager analyzer; outline: as §1

Row | Molecule | Ka [1] [nM⁻¹] | Ka [2] [µM⁻¹] | Ka [3] [µM⁻¹] | Activity [4] | Activity [5] | Activity [6] | Activity [7] | Activity [8] | Activity [9] | kcat/Km [10] [M⁻¹ s⁻¹] | Km [11] [mM] | Vmax [11] [mmol/min/mg] | kcat [11] [s⁻¹]
1 | Nc1ncnc2c1ncn2[C@@H]1O[C@H](COP(=O)(O)OP(=O)(O)OP(=O)(O)O)[C@@H](O)[C@H]1O | 27.5 | 5.7 | – | – | – | – | – | – | – | – | – | – | –
2 | C=CC/C=C\C/C=C\CCCCCCCc1cccc(O)c1C(=O)O | – | 5.2 | 10.1 | Active | Active | Dose-dependent effect | inactive | Active | inactive | – | – | – | –
3 | B1 | – | – | – | – | – | – | – | – | – | 6990 | 40.2 | 62.5 | 282
